Experimental data taken from ChEMBL document CHEMBL4011638, “Semisynthetic Flavone-Derived Antimicrobials with Therapeutic Potential against Methicillin-Resistant Staphylococcus aureus (MRSA)” (J Med Chem, 2017).
≈ marks a conversion by molar mass, not a printed value. Calls of active or inactive are those of the source. The rule behind the calls is not given here.

Columns and labels:
[1] = tested on: Staphylococcus aureus; test: Antibacterial activity against methicillin-sensitive Staphylococcus aureus ATCC 6538 after 24 hrs by broth microdilution method; type: functional; settings: ATCC 6538, 24 h
Summary of the method: (§1)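 Broth microdilution per CLSI in cation-adjusted Mueller−Hinton broth, in tubes. Compounds dissolved in H2O or DMF, then diluted in PBS to 1000 μg/mL stocks. Serial 2-fold dilutions were made, with final DMF 2.5%. Organisms were grown on TSA at 35 °C for 20 h and adjusted to ~5× 10^5 CFU/mL. Tubes were incubated at 35 °C for 24 h. MIC was the lowest concentration with no visible growth versus control. Biological replicates.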

[2] = Cytotoxicity in human Corneal fibroblasts assessed as LDH release at 100 uM after 24 hrs; type: cell-based; settings: corneal fibroblast
Summary of the method: (§2)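 Human corneal fibroblasts are exposed to test samples for 24 h, and cytotoxicity is read as LDH leakage into the medium. Biological replicates.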

[3] = Ratio of HC50 for New Zealand white rabbit RBC to MIC for methicillin-sensitive Staphylococcus aureus DM4583R
Summary of the method: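 HC50 measured on fresh New Zealand white rabbit RBCs, washed three times in PBS, at 4% v/v final. Cells were incubated with 2-fold serial dilutions (DMF final 0.5%) at 37 °C for 1 h, then centrifuged. Supernatant absorbance was read at 576 nm, with PBS as 0% and 2% Triton X-100 as 100% lysis. HC50 is the concentration lysing 50% of cells, divided by MIC from broth microdilution.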

[4] = tested on: Staphylococcus aureus; test: Antibacterial activity against Staphylococcus aureus ATCC 29213 infected in C57BL6 mouse keratitis model assessed as log reduction in bacterial burden at 0.5 % administered 4 times daily at 2 hrs interval for 1 day; type: functional
Summary of the method: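 C57BL6 mice, 6–8 weeks, 20–30 g, four per group, anesthetized with ketamine/xylazine. Right cornea scratched (three 1 mm cuts), 10 μL of 6×10^8 CFU/mL S. aureus ATCC 29213 in PBS applied topically. From day 1, 0.5% drug in PBS (12 mM, pH 7.2) given 4 times at 2 h intervals. Corneas homogenized in 0.9% NaCl/0.25% BSA, diluted, plated in duplicate on TSA, 48 h at 35 °C.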

[5] = Cytotoxicity in human Corneal fibroblasts assessed as LDH release at 30 uM after 24 hrs; type: cell-based; settings: corneal fibroblast; summary of the method: as §2
[6] = tested on: Staphylococcus aureus; test: Antibacterial activity against Staphylococcus aureus ATCC 29213 after 17 passages; type: functional
[7] = tested on: Staphylococcus aureus; test: Antibacterial activity against methicillin-resistant Staphylococcus aureus ATCC 43300 after 24 hrs by broth microdilution method; type: functional; settings: ATCC 43300, 24 h; summary of the method: as §1
[8] = tested on: Staphylococcus aureus; test: Bactericidal activity against methicillin-resistant Staphylococcus aureus DM9808R assessed as log reduction in bacterial count up to 4 hrs by time kill assay; type: functional
Summary of the method: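 Time-kill. Starting inoculum 10^5−10^6 CFU/mL, exposed to 0.5×, 1×, 2× and 4× MIC at 35 °C. Colonies were counted after 24 h at 35 °C and CFU/mL calculated. Biological replicates.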

[9] = tested on: Lipid bilayer; test: Membrane permeabilization activity in DOPE/DOPG large unilamellar liposomes assessed as leakage of calcein at 1:4 compound to lipid ratio by fluorescence assay
Summary of the method: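 Calcein-loaded 100 nm LUVs of DOPE/DOPG (3:1, w/w), made by film hydration in 80 mM calcein, 100 mM NaCl, 50 mM HEPES, 0.3 mM EDTA, pH 7.4. Liposomes 50 μM, 0.5% DMF, room temperature. Read at ex 490/em 520 nm every 2 min for 30 cycles. % leakage normalized to 0.1% Triton X-100 (100%) and 0.5% DMF (0%). Biological replicates.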

[10] = Cytotoxicity against human Corneal fibroblasts assessed cell viability at 100 uM after 24 hrs by Cell Titer-Glo luminescent assay; type: cell-based, Corneal fibroblast; settings: read-out: Activity
Summary of the method: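 ATP luminescence viability in human corneal fibroblasts, ~10000 cells per well, duplicate wells. After 24 h exposure the plate is equilibrated 0.5 h at 22 °C before Cell Titer-Glo addition and luminescence read. 1% Triton X-100 serves as positive control, medium-treated cells as negative control. Biological replicates.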

[11] = tested on: Staphylococcus aureus; test: Antibacterial activity against methicillin-sensitive Staphylococcus aureus DM4400R after 24 hrs by broth microdilution method; type: functional; summary of the method: as §1

SMILES: COC(=O)[C@H](CCCNC(=N)N)NC(=O)COc1cc(O)c2c(=O)c(OCC(=O)N[C@@H](CCCNC(=N)N)C(=O)OC)c(-c3ccc(OC)cc3)oc2c1CC=C(C)C
- MIC [1]: 1.56 µg/mL (≈ 1.89 µM)
- Activity [2]: 23.9%
- Ratio [3]: > 511
- Activity [4]: Active
- Activity [5]: -2.3%
- Activity [6]: Active
- MIC [7]: 1.56 µg/mL (≈ 1.89 µM)
- Activity [8]: Active
- Activity [9]: 46%
- viability at 24 h, 100 µM [10]: 57.7%
- MIC [11]: 3.13 µg/mL (≈ 3.79 µM)
